Data taken from ChEMBL document CHEMBL1128365, “S-(5'-deoxy-5'-adenosyl)-1-aminoxy-4-(methylsulfonio)-2-cyclopentene (AdoMao): an irreversible inhibitor of S-adenosylmethionine decarboxylase with potent in vitro antitrypanosomal activity” (J Med Chem, 1995).
Values belong to the compound of their own block, whether it stands above or below them.

Experiments:
[1] = target: T1, S-adenosylmethionine decarboxylase proenzyme (Homo sapiens, UniProt P17707); assay: (§1) compound was evaluated for the inhibitor constant against human S-adenosyl-L-methionine decarboxylase
T1 sequence (P17707 whole entry): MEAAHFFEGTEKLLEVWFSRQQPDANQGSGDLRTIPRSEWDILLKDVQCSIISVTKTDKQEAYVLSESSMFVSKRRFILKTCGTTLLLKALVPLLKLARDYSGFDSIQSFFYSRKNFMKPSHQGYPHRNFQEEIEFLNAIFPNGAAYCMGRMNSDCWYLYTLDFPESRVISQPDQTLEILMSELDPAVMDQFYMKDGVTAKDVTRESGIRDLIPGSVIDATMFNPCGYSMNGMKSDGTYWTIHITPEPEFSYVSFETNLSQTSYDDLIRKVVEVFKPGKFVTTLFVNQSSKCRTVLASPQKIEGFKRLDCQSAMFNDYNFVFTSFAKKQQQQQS

[2] = tested on: Trypanosoma brucei brucei; assay: Compound was evaluated for the inhibition of growth of Trypanosoma brucei; format: functional, organism-based
How it was run: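 T. brucei brucei bloodforms cultured in modified Iscove's medium, 3% CO2 in air, 37 °C, feeder layer-free. Inhibitor dissolved in medium; half the volume replaced daily with double-strength inhibitor. Growth read by daily cell counts, IC50 after 48 h. Alternatively: 24 h with inhibitor, wash, 24 h with 1.0 μCi [3H]hypoxanthine, filtration and scintillation counting. Mean of two determinations.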

[3] = target: S-adenosylmethionine decarboxylase (Escherichia coli) (UniProt P0A7F6); assay: compound was evaluated for the inhibitor against Escherichia coli S-adenosyl-L-methionine decarboxylase.
[4] = target: T2, S-adenosylmethionine decarboxylase proenzyme (Homo sapiens) (UniProt P17707); assay: as §1
T2 sequence (whole entry): T1 sequence (P17707 whole entry)

[5] = tested on: HL-60; assay: Polyamine levels in cultured HL60 cells on spermine at the concentration of 50.0 uM; format: functional, Homo sapiens
How it was run: (§2)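 HL60 human promyelocytic leukemia cells exposed to inhibitor for 96 h, then sonicated. AdoMet-DC activity measured by the Anton and Kutny method. Intracellular putrescine, spermidine and spermine quantified by HPLC (Danzin method). Each value is the mean of two determinations.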

[6] = tested on: HL-60; assay: Polyamine levels in cultured HL60 cells on S-Adenosyl-methionine decarboxylase at the concentration of 50.0 uM; format: functional, Homo sapiens; how it was run: as §2
[7] = target: T1, S-adenosylmethionine decarboxylase proenzyme; assay: (§3) Compound was evaluated for the inhibitor constant against human S-adenosyl-L-methionine decarboxylase
[8] = tested on: HL-60; assay: Polyamine levels in cultured HL60 cells on spermine at the concentration of 10.0 uM; format: functional, Homo sapiens; how it was run: as §2
[9] = tested on: HL-60; assay: Polyamine levels in cultured HL60 cells on spermidine at the concentration of 0.1 uM; format: functional, Homo sapiens; how it was run: as §2
[10] = tested on: HL-60; assay: Polyamine levels in cultured HL60 cells on spermidine at the concentration of 10.0 uM; format: functional, Homo sapiens; how it was run: as §2
[11] = tested on: HL-60; assay: Polyamine levels in cultured HL60 cells on spermidine at the concentration of 1.0 uM; format: functional, Homo sapiens; how it was run: as §2
[12] = tested on: HL-60; assay: Polyamine levels in cultured HL60 cells on putrescine at the concentration of 0.1 uM; format: functional, Homo sapiens; how it was run: as §2
[13] = tested on: HL-60; assay: Polyamine levels in cultured HL60 cells on spermidine at the concentration of 100.0 uM; format: functional, Homo sapiens; how it was run: as §2
[14] = tested on: HL-60; assay: Polyamine levels in cultured HL60 cells on S-Adenosyl-methionine decarboxylase at the concentration of 10.0 uM; format: functional, Homo sapiens; how it was run: as §2
[15] = tested on: HL-60; assay: Polyamine levels in cultured HL60 cells on S-Adenosyl-methionine decarboxylase at the concentration of 0.1 uM; format: functional, Homo sapiens; how it was run: as §2
[16] = target: T2, S-adenosylmethionine decarboxylase proenzyme (Homo sapiens); assay: as §3
[17] = tested on: HL-60; assay: Polyamine levels in cultured HL60 cells on spermidine at the concentration of 50.0 uM; format: functional, Homo sapiens; how it was run: as §2
[18] = tested on: HL-60; assay: Polyamine levels in cultured HL60 cells on putrescine at the concentration of 100.0 uM; format: functional, Homo sapiens; how it was run: as §2
[19] = tested on: Trypanosoma brucei rhodesiense; assay: Compound was evaluated for the percentage inhibition of growth of uM; format: functional
[20] = tested on: HL-60; assay: Polyamine levels in cultured HL60 cells on spermine at the concentration of 0.1 uM; format: functional, Homo sapiens; how it was run: as §2
[21] = tested on: Trypanosoma brucei rhodesiense; assay: Compound was evaluated for the inhibition of growth of brucei rhodesiense (KETRI 243).; format: functional, organism-based
[22] = target: S-adenosylmethionine decarboxylase (Escherichia coli) (UniProt P0A7F6); assay: Compound was evaluated for the inhibitor against Escherichia coli S-adenosyl-L-methionine decarboxylase
[23] = tested on: HL-60; assay: Polyamine levels in cultured HL60 cells on S-Adenosyl-methionine decarboxylase at the concentration of 100.0 uM; format: functional, Homo sapiens; how it was run: as §2
[24] = tested on: HL-60; assay: Polyamine levels in cultured HL60 cells on putrescine at the concentration of 1.0 uM; format: functional, Homo sapiens; how it was run: as §2
[25] = tested on: HL-60; assay: Polyamine levels in cultured HL60 cells on S-Adenosyl-methionine decarboxylase at the concentration of 1.0 uM; format: functional, Homo sapiens; how it was run: as §2
[26] = tested on: HL-60; assay: Polyamine levels in cultured HL60 cells on putrescine at the concentration of 50.0 uM; format: functional, Homo sapiens; how it was run: as §2
[27] = tested on: HL-60; assay: Polyamine levels in cultured HL60 cells on spermine at the concentration of 100.0 uM; format: functional, Homo sapiens; how it was run: as §2
[28] = tested on: HL-60; assay: Polyamine levels in cultured HL60 cells on putrescine at the concentration of 10.0 uM; format: functional, Homo sapiens; how it was run: as §2
[29] = tested on: HL-60; assay: Polyamine levels in cultured HL60 cells on spermine at the concentration of 1.0 uM; format: functional, Homo sapiens; how it was run: as §2

S-adenosylmethionine decarboxylase (Escherichia coli), sequence (P0A7F6 whole entry, looked up): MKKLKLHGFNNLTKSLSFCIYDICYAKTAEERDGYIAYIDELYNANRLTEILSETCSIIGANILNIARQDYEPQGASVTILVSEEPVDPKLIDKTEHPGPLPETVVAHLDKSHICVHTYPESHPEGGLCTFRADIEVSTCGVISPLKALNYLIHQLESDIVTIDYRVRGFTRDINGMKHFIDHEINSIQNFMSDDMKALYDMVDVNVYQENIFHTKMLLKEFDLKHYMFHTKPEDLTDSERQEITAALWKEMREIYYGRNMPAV

Ki [1]: 21.2 µM
IC50 [2]: 10 µM
kinact [3]: 0.025 min⁻¹
kinact [4]: 0.079 min⁻¹
Structure (SMILES): C[S+](C[C@H]1O[C@@H](n2cnc3c(N)ncnc32)[C@H](O)[C@@H]1O)[C@H]1C=C[C@H](ON)C1 (stereo not given in full)

Ki [7]: 19.6 µM
IC50 [2]: 0.9 µM
kinact [16]: 0.115 min⁻¹
IC50 [21]: 10 µM
kinact [22]: 0.015 min⁻¹
Structure (SMILES): C[S+](C[C@H]1O[C@@H](n2cnc3c(N)ncnc32)[C@H](O)[C@@H]1O)C1C=CC(ON)C1.O=S(=O)(O)O.O=S(=O)([O-])O (stereo not given in full)
Activity [5]: 28 nM/mg
Activity [6]: 449 pmol/h/mg
Activity [8]: 31.6 nM/mg
Activity [9]: 7.9 nM/mg
Activity [10]: 8.4 nM/mg
Activity [11]: 10.1 nM/mg
Activity [12]: 0.71 nM/mg
Activity [13]: 16.1 nM/mg
Activity [14]: 293 pmol/h/mg
Activity [15]: 355 pmol/h/mg
Activity [17]: 11.2 nM/mg
Activity [18]: 0.94 nM/mg
Inhibition [19]: 49%
Activity [20]: 30.4 nM/mg
Activity [23]: 489 pmol/h/mg
Activity [24]: 0.94 nM/mg
Activity [25]: 347 pmol/h/mg
Activity [26]: 0.79 nM/mg
Activity [27]: 27 nM/mg
Activity [28]: 0.71 nM/mg
Activity [29]: 38.1 nM/mg
